This note sets out measurements from ChEMBL document CHEMBL1145091, “Ring-expanded ("fat") nucleoside and nucleotide analogues exhibit potent in vitro activity against flaviviridae NTPases/helicases, including those of the West Nile virus, hepatitis C virus, and Japanese encephalitis virus” (J Med Chem, 2003).

Assay [1] has as its system Hepatitis C virus. Description: Tested for inhibition against Helicase activity of hepatitis C virus (HCV) in presence of ATP adjusted to 105 uM and 4.7 pM of DNA substrate. The class given is functional, Hepacivirus hominis. The gist of the method:
(§1)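 Unwinding of a 32P 5'-end-labelled partial duplex (26-mer released strand on 40-mer template; DNA or RNA as per line, 4.7 pM nucleotide base), using purified NTPase/helicase (2 pmol WNV from infected Vero E6 medium; 0.5 pmol HCV or 4 pmol JEV NS3 domain, or 0.2 pmol Suv3(Δ1–159), E. coli-expressed). ATP was set at each enzyme's ATPase Km: WNV 9.5 μM, HCV 105 μM, JEV 235 μM, Suv3 4.2 μM. The reaction ran in pH 7.5 Tris with 2 mM MgCl2 for 30 min at 30 °C.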

For assay [2], the system named is Japanese encephalitis virus. Description: Tested for inhibition against Helicase activity of Japanese encephalitis virus (JEV) in presence of ATP adjusted to 235 uM and 4.7 pM of DNA substrate. It counts as functional. The gist of the method:
as §1

Assay [3] in a line: Tested for inhibition against Helicase activity of human NTPase/Helicase Suv3 (delta1-159) in presence of ATP adjusted to 4.2 uM and 4.7 pM of DNA substrate. The class given is functional. The method, boiled down: as §1
Assay [4] has as its system West Nile virus. Description: Tested for inhibition against Helicase activity of west nile virus (WNV) in presence of ATP adjusted to 9.5 uM and 4.7 pM of DNA substrate. It counts as functional. The method, boiled down: as §1
In assay [5] the test system is Hepatitis C virus. Description: Tested for inhibition against Helicase activity of hepatitis C virus (HCV) in presence of ATP adjusted to 105 uM and 4.7 pM of RNA duplex substrate. The class given is functional, Hepacivirus hominis. The gist of the method:
as §1

For assay [6], the system named is Japanese encephalitis virus. The experiment in a line: Tested for inhibition against Helicase activity of Japanese encephalitis virus (JEV) in presence of ATP adjusted to 235 uM and 4.7 pM of RNA duplex substrate. It counts as functional. The gist of the method: as §1
A short description of assay [7]: Tested for inhibition against Helicase activity of human NTPase/Helicase Suv3 (delta1-159) in presence of ATP adjusted to 4.2 uM and 4.7 pM of RNA duplex substrate. The class given is functional. The method, boiled down:
as §1

The subject of assay [8] is West Nile virus. Description: Tested for inhibition against Helicase activity of west nile virus (WNV) in presence of ATP adjusted to 9.5 uM and 4.7 pM of RNA duplex substrate. The class given is functional. The gist of the method: as §1
Assay [9] relates to Hepatitis C virus. Description: Tested for activating effect of hepatitis C virus (HCV) in presence of ATP adjusted to 105 uM and 4.7 pM of DNA substrate. The class given is functional, Hepacivirus hominis. The gist of the method:
as §1

In assay [10] the test system is West Nile virus. The experiment in a line: Tested for activating effect of west nile virus (WNV) in presence of ATP adjusted to […] and 4.7 pM of DNA substrate. The class given is functional.
Assay [11] concerns Hepatitis C virus. The experiment in a line: Tested for inhibition against 1.05 nM ATPase activity of hepatitis C virus (HCV) in presence of ATP adjusted to 1*10e-5 of Km of enzyme. It counts as functional, Hepacivirus hominis. The gist of the method: (§2)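 ATPase assay measuring 33Pi released from [γ-33P]ATP. Enzymes were 2 pmol WNV, 0.5 pmol HCV, 4 pmol JEV or 0.2 pmol Suv3(Δ1–159). The reaction ran in pH 7.5 Tris with 2 mM MgCl2 and 0.1 mg/mL BSA for 30 min at 30 °C and was stopped with activated charcoal; supernatant was scintillation-counted.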

The test system of assay [12] is Hepatitis C virus. Description: Tested for inhibition against 1.05 nM ATPase activity of hepatitis C virus (HCV) in presence of ATP adjusted to 1*10e-4 of Km of enzyme. It counts as functional, Hepacivirus hominis. The method, boiled down: as §2
The subject of assay [13] is Japanese encephalitis virus. The experiment in a line: Tested for inhibition against 2.35 nM ATPase activity of Japanese encephalitis virus (JEV) in presence of ATP adjusted to 1*10e-5 of Km of enzyme. It counts as functional. The method, boiled down: as §2
The test system of assay [14] is Japanese encephalitis virus. The experiment in a line: Tested for inhibition against […] ATPase activity of Japanese encephalitis virus (JEV) in presence of ATP adjusted to 1*10e-4 of Km of enzyme. It counts as functional. The gist of the method:
as §2

Assay [15] in a line: Tested for inhibition against 42 nM ATPase activity of human NTPase/Helicase Suv3 (delta1-159) in presence of ATP adjusted to 1*10e-5 of Km of enzyme. It counts as functional. The gist of the method: as §2
Assay [16] is described as follows: Tested for inhibition against 42 pM ATPase activity of human NTPase/Helicase Suv3 (delta1-159) in presence of ATP adjusted to 1*10e-4 of Km of enzyme. It counts as functional. The gist of the method:
as §2

Assay [17] concerns West Nile virus. Description: Tested for inhibition against 95 pM ATPase activity of west nile virus (WNV) in presence of ATP adjusted to 1*10e-5 of Km of enzyme. The class given is functional. The method, boiled down: as §2
The test system of assay [18] is West Nile virus. Description: Tested for inhibition against 95 pM ATPase activity of west nile virus (WNV) in presence of ATP adjusted to 1*10e-4 of Km of enzyme. It counts as functional. The method, boiled down: as §2
Assay [19] concerns Hepatitis B virus. The experiment in a line: Tested for inhibition against […] in cultured human hepatoblastoma 2.2.15 cells. It counts as functional, organism-based. Conditions: HepG2 2.2.15.
In assay [20] the test system is Flavivirus. Description: Tested for inhibition against Flaviviridae NTPase/helicase (NTPase/helicase Non structural protein 3). It counts as functional. Conditions: Orthoflavivirus.
A short description of assay [21]: Antimeasles activity determined. The class given is functional.
The test system of assay [22] is Human rhinovirus sp. The experiment in a line: Antirhino activity determined. The class given is functional, organism-based.

A value given as a limit tells only on which side of the number the result lay.

Regarding `CO[C@@H]1[C@H](O)[C@@H](CO)O[C@H]1n1cnc2c(=O)[nH][nH]c(=O)c21`, the IC50 – broadly, the concentration needed to halve the response being measured – in assay [1] is 450 µM; in assay [2] it was greater than 500 µM; in assay [3] it was greater than 500 µM; in [4] it was 30 µM.

`NC1=NC(=O)C2C(N=CN2COCCO)C(=O)N1` (centres undefined): the concentration for half-maximal inhibition (IC50) in assay [1], in [2] and in assay [4] was greater than 500 µM throughout.

On to `NC1=NC(=O)C2C(N=CN2COCCOCc2ccccc2)C(=O)N1` (centres undefined), for which the IC50 in assay [1] is 11 µM; in assay [5], 5.5 µM; in assay [2], 150 µM; in assay [6] it was greater than 500 µM; in assay [3] it was 5 µM; in [7] it was 6 µM. Further, the IC50 in assay [4] came to 5.7 µM; in assay [8] it was 3.3 µM.

For `O=C1NC2C(N=CN2Cc2ccccc2)C(=O)N(Cc2ccccc2)N1` (centres undefined), the IC50 in assay [1], in assay [5], in assay [2], in assay [6], in assay [3] and in assay [7] was greater than 500 µM throughout. The IC50 in assay [4] was 3.5 µM; in assay [8], greater than 500 µM.

Take `NC1=NC(=O)C2C(N=CN2[C@H]2O[C@H](CO)[C@@H](O)[C@H]2O)C(=O)N1` (some centres undefined): the ED200 in assay [9] amounted to 150 µM; in assay [10], 60 µM. For the same molecule, the IC50 in assay [5] was 12 µM; in assay [2] it was greater than 500 µM; in assay [6] it was 4.5 µM; in assay [3], greater than 500 µM; in [7] it was 3.5 µM; in [8], 220 µM.

Consider `Nc1nc(=O)c2c(ncn2[C@@H]2C[C@H](O)[C@@H](CO)O2)c(=O)[nH]1`, for which the IC50 is 7 µM in assay [1]; greater than 500 µM in assay [5]; 13 µM in assay [2]; 2 µM in assay [6]; 28 µM in assay [3]; 150 µM in assay [7]. In addition, the 50% inhibitory concentration (IC50) in assay [4] amounted to 25 µM; in [8], 5.7 µM.

Turning to `CO[C@@H]1[C@H](O)[C@@H](CO)O[C@H]1n1cnc2c(=O)[nH]c(N)nc(=O)c21`, the ED200 in assay [9] turned out to be 350 µM. Also, the IC50 in assay [2], in [3] and in [4] was greater than 500 µM in each case.

Regarding `NC1=NC(=O)C2N=CNC2C(=O)N1` (centres undefined), the IC50 was greater than 500 µM in assay [1]; 200 µM in assay [5]; greater than 500 µM in assay [2]; greater than 500 µM in [6]; 500 µM in [7]; greater than 500 µM in [4]. Also, the IC50 in [8] was 220 µM.

Take `O=C1NC2N=CNC2C(=O)N(Cc2ccccc2)N1` (centres undefined): the IC50 in assay [1], in assay [5], in assay [2], in assay [6], in assay [3] and in assay [7] was greater than 500 µM in each case. The IC50 in assay [4] was 1.3 µM; in assay [8] it was greater than 500 µM.

On to `NC1=NC(=O)C2C(N=CN2CCOCP(=O)(O)O)C(=O)N1` (centres undefined), for which the IC50 was 200 µM in assay [1], greater than 500 µM in assay [2], greater than 500 µM in [3] and 500 µM in [4].

As for `O=C1NNC(=O)C2C(N=CN2C2O[C@H](COP(=O)(O)OP(=O)(O)OP(=O)(O)O)[C@@H](O)[C@H]2O)N1` (some centres undefined), the IC50 in [11] amounted to 1.5 µM; in [13] it was 40 µM; in [15], 125 µM; in [17], 4 µM. The Ki (commonly the equilibrium dissociation constant of an inhibitor or competing ligand from its target) in assay [12] was found to be 1.7 µM; in assay [14], 15 µM; in [16], 45 µM; in [18], 2.9 µM.

For `N=C1N=C(N)N=C(N)C2N=CN(C3O[C@@H](COP(=O)(O)OP(=O)(O)OP(=O)(O)O)[C@H](O)[C@@H]3O)C12` (some centres undefined), the IC50 was determined as 0.55 µM in assay [11], 12 µM in assay [13], 40 µM in [15] and 0.15 µM in [17]. Moreover, the Ki in [12] came out at 0.2 µM; in assay [14], 3.5 µM; in assay [16] it was 15 µM; in assay [18], 0.38 µM.

On to `N=C1N=C(N)N=C(N)C2N=CN(C3O[C@@H](CO)[C@H](O)[C@@H]3O)C12` (some centres undefined), for which the IC50 in assay [1], in assay [2], in assay [3] and in assay [4] was greater than 500 µM in each case.

As for `NC1=NC(=O)C2C(N=CN2[C@@H]2O[C@H](CO)C(O)[C@H]2O)C(=O)N1` (single isomer, unassigned), the IC50 is 0.13 µM in assay [19] and greater than 500 µM in assay [20].

With `NC1=NC(=O)C2C(N=CN2[C@H]2CC(O)[C@@H](CO)O2)C(=O)N1` (single isomer, unassigned), the ED200 in assay [9] is 100 µM. Also, the IC50 in assay [2], in assay [3] and in assay [4] was greater than 500 µM in each case.

For the molecule `NC1=NC(=O)C2C(N=C(c3ccccc3)N2C2O[C@H](CO)C(O)[C@H]2O)C(=O)N1` (single isomer, unassigned), the IC50 in assay [21] worked out at 0.5 µM; in assay [22], 6.7 µM.

Regarding `O=C1NNC(=O)C2C(N=CN2C2O[C@H](CO)C(O)[C@H]2O)N1` (single isomer, unassigned), the IC50 in assay [1], in assay [2], in [3] and in assay [4] was greater than 500 µM in each case.
